{
  "source": "ChEMBL document CHEMBL1139875",
  "about": "“Discovery of 4-aminobutyric acid derivatives possessing anticonvulsant and antinociceptive activities: a hybrid pharmacophore approach” (2007)",
  "key": {"[1]": {"system": "Rattus norvegicus", "assay": "Antihyperalgesic effects in Sprague-Dawley rat SNL model assessed as duration of paw withdrawal at 100 mg/kg, ip after 2 hrs, ip", "type": "functional", "settings": "route intraperitoneal", "method_in_brief": "(§1)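 L5 SNL rats (n = 4), dosed 100 mg/kg i.p. (vehicle 30% v/v PEG 400 in water). Pin-prick to midplantar ipsilateral left hindpaw; withdrawal duration, mean of three responses; ≥2 s defined abnormal. Mean ± SEM; one-way ANOVA with Bonferroni versus predrug.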"}, "[2]": {"system": "Rattus norvegicus", "assay": "Anti-cold allodynia effect in Sprague-Dawley rat SNL model assessed as duration of paw withdrawal 100 mg/kg, ip after 1 hrs", "type": "functional", "settings": "route intraperitoneal", "method_in_brief": "(§2)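 Left L5 spinal nerve ligation under pentobarbital (65 mg/kg i.p.). Allodynic rats dosed i.p. 100 mg/kg, vehicle 30% v/v PEG 400 in water. Acetone (100-200 µL) misted onto midplantar affected paw after 10 min acclimatization; paw withdrawal duration, mean of three samples at least 3 min apart; n = 4 rats.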"}, "[3]": {"system": "Rattus norvegicus", "assay": "Antihyperalgesic effects in Sprague-Dawley rat SNL model assessed as duration of paw withdrawal at 100 mg/kg, ip after 1.5 hrs, ip", "type": "functional", "settings": "route intraperitoneal", "method_in_brief": "as §1"}, "[4]": {"system": "Mus musculus", "assay": "Anticonvulsant activity in Swiss Albino mouse at 300 mg/kg, ip after 0.5 hr by scPTZ test", "type": "functional, organism-based", "set-up": "dose 300 mg/kg", "method_in_brief": "(§3)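 Mice (Swiss, 20-25 g) given i.p. doses of 30, 100 and 300 mg/kg under ADD program protocols, three per group, examined at 0.5 and 4 h in MES, scPTZ, scSTY or scPIC seizure tests. Value is the minimum dose protecting half or more of the mice.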"}, "[5]": {"system": "Rattus norvegicus", "assay": "Anti-cold allodynia effect in Sprague-Dawley rat SNL model assessed as duration of paw withdrawal 100 mg/kg, ip after 2 hrs", "type": "functional", "settings": "route intraperitoneal", "method_in_brief": "as §2"}, "[6]": {"system": "Rattus norvegicus", "assay": "Effect on spontaneous pain in Sprague-Dawley rat CCI model assessed as duration of paw withdrawal at 100 mg/kg, ip after 2 hrs", "type": "functional", "settings": "route intraperitoneal", "method_in_brief": "(§4)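 Unilateral CCI of sciatic nerve (Bennett and Xie) in Sprague-Dawley rats under i.p. pentobarbital sodium (65 mg/kg). Spontaneous pain is scored over 5 min after 10 min acclimatization, as cumulative time the ipsilateral paw is held off the floor. Paw lifts from locomotion or repositioning are excluded. Drug is given at 100 mg/kg i.p. with 30% v/v PEG 400 vehicle. Mean ± SEM, n = 4, compared with predrug by ANOVA/Bonferroni.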"}, "[7]": {"system": "Rattus norvegicus", "assay": "Effect on spontaneous pain in Sprague-Dawley rat CCI model assessed as duration of paw withdrawal at 100 mg/kg, ip after 1.5 hrs", "type": "functional", "settings": "route intraperitoneal", "method_in_brief": "as §4"}, "[8]": {"system": "Rattus norvegicus", "assay": "Antihyperalgesic effects in Sprague-Dawley rat SNL model assessed as duration of paw withdrawal at 100 mg/kg, ip after 2.5 hrs, ip", "type": "functional", "settings": "route intraperitoneal", "method_in_brief": "as §1"}, "[9]": {"system": "Mus musculus", "assay": "Analgesic activity in Swiss Albino mouse assessed as number of acetic acid-induced writhing per 30 min after 100 mg/kg, ip", "type": "functional", "settings": "route intraperitoneal", "method_in_brief": "(§5)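 Mice in groups of six dosed i.p. at 100 mg/kg, controls receiving 30% v/v PEG 400 in water. Writhing induced by i.p. 0.1 mL of 3% v/v acetic acid 1 h after drug. Writhes (abdominal stretch with at least one hind limb extended) counted over 30 min; % inhibition calculated. Mean ± SEM, Student's t test.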"}, "[10]": {"system": "Rattus norvegicus", "assay": "Effect on spontaneous pain in Sprague-Dawley rat CCI model assessed as duration of paw withdrawal at 100 mg/kg, ip after 1 hr", "type": "functional", "settings": "route intraperitoneal", "method_in_brief": "(§6)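 CCI rats (n = 4) dosed 100 mg/kg i.p. (vehicle 30% v/v PEG 400 in water). After 10 min acclimatization in a cage 5 cm above ground, cumulative time the ipsilateral paw was held off the floor over 5 min recorded, excluding locomotion lifts. Mean ± SEM; ANOVA/Bonferroni versus predrug.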"}, "[11]": {"system": "Mus musculus", "assay": "Anticonvulsant activity in Swiss Albino mouse at 300 mg/kg, ip after 0.5 hr by scSTY test", "type": "functional, organism-based", "set-up": "dose 300 mg/kg", "method_in_brief": "as §3"}, "[12]": {"system": "Mus musculus", "assay": "Anticonvulsant activity in Swiss Albino mouse at 300 mg/kg, ip after 4 hrs by MES test", "type": "functional, organism-based", "set-up": "dose 300 mg/kg", "method_in_brief": "as §3"}, "[13]": {"system": "Mus musculus", "assay": "Neurotoxicity in Swiss Albino mouse at 300 mg/kg, ip after 0.5 hr by rotarod test", "type": "functional, organism-based", "set-up": "dose 300 mg/kg", "method_in_brief": "(§7)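 Swiss mice (20-25 g) are trained on an accelerating rotorod (10 rpm, 3.2 cm rod), then injected i.p. at 30, 100 or 300 mg/kg, with three per group. Neurotoxicity means failure to keep equilibrium for at least 1 min in each of three trials, checked at 0.5 and 4 h. The value reported is the minimum dose affecting half or more of the mice.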"}, "[14]": {"system": "Mus musculus", "assay": "Anticonvulsant activity in Swiss Albino mouse at 300 mg/kg, ip after 4 hrs by scPIC test", "type": "functional, organism-based", "set-up": "dose 300 mg/kg", "method_in_brief": "as §3"}, "[15]": {"system": "Rattus norvegicus", "assay": "Anti-cold allodynia effect in Sprague-Dawley rat SNL model assessed as duration of paw withdrawal 100 mg/kg, ip after 1.5 hrs", "type": "functional", "settings": "route intraperitoneal", "method_in_brief": "as §2"}, "[16]": {"system": "Mus musculus", "assay": "Anticonvulsant activity in Swiss Albino mouse at 300 mg/kg, ip after 0.5 hr by MES test", "type": "functional, organism-based", "set-up": "dose 300 mg/kg", "method_in_brief": "as §3"}, "[17]": {"system": "Mus musculus", "assay": "Anticonvulsant activity in Swiss Albino mouse at 300 mg/kg, ip after 4 hrs by scSTY test", "type": "functional, organism-based", "set-up": "dose 300 mg/kg", "method_in_brief": "as §3"}, "[18]": {"system": "Rattus norvegicus", "assay": "Antihyperalgesic effects in Sprague-Dawley rat CCI model assessed as duration of paw withdrawal at 100 mg/kg, ip after 2.5 hrs", "type": "functional", "settings": "route intraperitoneal"}, "[19]": {"system": "Rattus norvegicus", "assay": "Antihyperalgesic effects in Sprague-Dawley rat CCI model assessed as duration of paw withdrawal at 100 mg/kg, ip after 2 hrs", "type": "functional", "settings": "route intraperitoneal"}, "[20]": {"system": "Rattus norvegicus", "assay": "Antihyperalgesic effects in Sprague-Dawley rat CCI model assessed as duration of paw withdrawal at 100 mg/kg, ip after 1 hr", "type": "functional", "settings": "route intraperitoneal"}, "[21]": {"system": "Rattus norvegicus", "assay": "Effect on spontaneous pain in Sprague-Dawley rat CCI model assessed as duration of paw withdrawal at 100 mg/kg, ip after 2.5 hrs", "type": "functional", "settings": "route intraperitoneal", "method_in_brief": "as §4"}, "[22]": {"system": "Mus musculus", "assay": "Neurotoxicity in Swiss Albino mouse at 300 mg/kg, ip after 4 hrs by rotarod test", "type": "functional, organism-based", "set-up": "dose 300 mg/kg", "method_in_brief": "as §7"}, "[23]": {"system": "Rattus norvegicus", "assay": "Effect on spontaneous pain in Sprague-Dawley rat CCI model assessed as duration of paw withdrawal at 100 mg/kg, ip after 0.5 hr", "type": "functional", "settings": "route intraperitoneal", "method_in_brief": "as §6"}, "[24]": {"system": "Rattus norvegicus", "assay": "Anti-cold allodynia effect in Sprague-Dawley rat SNL model assessed as duration of paw withdrawal 100 mg/kg, ip after 2.5 hrs", "type": "functional", "settings": "route intraperitoneal", "method_in_brief": "as §2"}, "[25]": {"system": "Rattus norvegicus", "assay": "Antihyperalgesic effects in Sprague-Dawley rat SNL model assessed as duration of paw withdrawal at 100 mg/kg, ip after 0.5 hr, ip", "type": "functional", "settings": "route intraperitoneal", "method_in_brief": "as §1"}, "[26]": {"system": "Rattus norvegicus", "assay": "Antihyperalgesic effects in Sprague-Dawley rat CCI model assessed as duration of paw withdrawal at 100 mg/kg, ip after 1.5 hrs", "type": "functional", "settings": "route intraperitoneal"}, "[27]": {"system": "Mus musculus", "assay": "Anticonvulsant activity in Swiss Albino mouse at 300 mg/kg, ip after 0.5 hr by scPIC test", "type": "functional, organism-based", "set-up": "dose 300 mg/kg", "method_in_brief": "as §3"}, "[28]": {"system": "Rattus norvegicus", "assay": "Anti-cold allodynia effect in Sprague-Dawley rat SNL model assessed as duration of paw withdrawal 100 mg/kg, ip after 0.5 hr", "type": "functional", "settings": "route intraperitoneal", "method_in_brief": "as §2"}, "[29]": {"system": "Rattus norvegicus", "assay": "Antihyperalgesic effects in Sprague-Dawley rat CCI model assessed as duration of paw withdrawal at 100 mg/kg, ip after 0.5 hr", "type": "functional", "settings": "route intraperitoneal"}, "[30]": {"system": "Rattus norvegicus", "assay": "Antihyperalgesic effects in Sprague-Dawley rat SNL model assessed as duration of paw withdrawal at 100 mg/kg, ip after 1 hr, ip", "type": "functional", "settings": "route intraperitoneal", "method_in_brief": "as §1"}, "[31]": {"system": "Mus musculus", "assay": "Analgesic activity in Swiss Albino mouse assessed as inhibition of acetic acid-induced writhing responses at 100 mg/kg, ip", "type": "functional", "settings": "route intraperitoneal", "method_in_brief": "as §5"}},
  "note": "Active and inactive are the calls of the source. No cut-off for these calls is given here.",
  "data": [
    {"smiles": "C/C(=N\\NC(=O)NCCCC(=O)O)c1cccc(N)c1", "values": [
      {"measurement": "Activity", "setting": "[1]", "result": 19.5, "unit": "s"},
      {"measurement": "Activity", "setting": "[2]", "result": 11.2, "unit": "s"},
      {"measurement": "Activity", "setting": "[3]", "result": 7.3, "unit": "s"},
      {"measurement": "Activity", "setting": "[4]", "result": "inactive"},
      {"measurement": "Activity", "setting": "[5]", "result": 13.5, "unit": "s"},
      {"measurement": "Activity", "setting": "[6]", "result": 1.4, "unit": "s"},
      {"measurement": "Activity", "setting": "[7]", "result": 0.9, "unit": "s"},
      {"measurement": "Activity", "setting": "[8]", "result": 17.3, "unit": "s"},
      {"measurement": "Activity", "setting": "[9]", "result": 19.7},
      {"measurement": "Activity", "setting": "[10]", "result": 1.2, "unit": "s"},
      {"measurement": "Activity", "setting": "[11]", "result": "inactive"},
      {"measurement": "Activity", "setting": "[12]", "result": "Active"},
      {"measurement": "Activity", "setting": "[13]", "result": "Active"},
      {"measurement": "Activity", "setting": "[14]", "result": "inactive"},
      {"measurement": "Activity", "setting": "[15]", "result": 17.5, "unit": "s"},
      {"measurement": "Activity", "setting": "[16]", "result": "Active"},
      {"measurement": "Activity", "setting": "[17]", "result": "inactive"},
      {"measurement": "Activity", "setting": "[18]", "result": 4.8, "unit": "s"},
      {"measurement": "Activity", "setting": "[19]", "result": 6.6, "unit": "s"},
      {"measurement": "Activity", "setting": "[20]", "result": 9.6, "unit": "s"},
      {"measurement": "Activity", "setting": "[21]", "result": 2.8, "unit": "s"},
      {"measurement": "Activity", "setting": "[22]", "result": "Active"},
      {"measurement": "Activity", "setting": "[23]", "result": 1.7, "unit": "s"},
      {"measurement": "Activity", "setting": "[24]", "result": 15.2, "unit": "s"},
      {"measurement": "Activity", "setting": "[25]", "result": 2.4, "unit": "s"},
      {"measurement": "Activity", "setting": "[26]", "result": 9.9, "unit": "s"},
      {"measurement": "Activity", "setting": "[27]", "result": "inactive"},
      {"measurement": "Activity", "setting": "[28]", "result": 4.8, "unit": "s"},
      {"measurement": "Activity", "setting": "[29]", "result": 9.3, "unit": "s"},
      {"measurement": "Activity", "setting": "[30]", "result": 6.5, "unit": "s"},
      {"measurement": "inhibition in vivo at 100 mg/kg", "setting": "[31]", "result": 89, "unit": "%"}
    ]}
  ]
}
